In the RNAGym collection of RNA variant scans (doi:10.1126/science.aae0568):
Fewer inactive variants are shown than the library holds.

B1: tRNA (parent)
chain: GUUCCGUUGGCGUAAUGGUAACGCGUCUCCCUCCUAAGGAGAAGACUGCGGGUUCGAGUCCCGUACGGAACG

Variants of: B1
Assay: yeast fitness relative to wild type (ratio to wild type); higher = fitter; tRNA-Arg(CCU), competitive growth, 37 C, YPD
How it was run: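 Amplicons of the tRNA-Arg(CCU) gene were sequenced, 100-nucleotide paired-end, from the start population and from each end population of a pooled yeast competition. The competition, in six parallel replicates, lasted 24 hours in YPD at 37°C. Fitness relative to wild type was calculated from changes in genotype frequencies. Genotypes had to have ≥ 100 starting reads, and estimates < 0.5 were set to 0.5.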

| Variant | yeast fitness |
| --- | --- |
| GUUCGGUUGGCGUAAUGGUACCGCGUCUCCCUCCUAAGGAGAAGGCUGCGGGUUCGAGUCCCGUACGAAACG [C5G A21C A45G G68A] | ≤ 0.5 |
| GUUCGGUUGGCGUAAUGGUAACGCGUCUCCCUCCUAAGGAGUAGACUGCGGGUUCGAGUCCCGUACGAAACG [C5G A42U G68A] | 0.582 |
| GUUCGGUUGGCGUAAUGGUAACGCGUCUCCCUCCUAAGGAGACGACUGCGGGUUCGAGUCCCGUACAGAACG [C5G A43C G67A] | 0.565 |
| GUUCGGUUGGCGUAAUGGUAACGCGUCUCCCUCCUAAGGAGUAGACUGCGGGUUCGUGACCCGUACGGCACG [C5G A42U A57U U59A A69C] | ≤ 0.5 |
| GUUCGGUUGGCGUAAUGGUAACGCGUCUCCCUCCUACGGAGUAGACUGCGGGUUCGAGUCCCGUACGGAACG [C5G A37C A42U] | 0.533 |
| GUUCGGUUGGCGUAAUGGUAACGCGUCUCCCUCCUGAGGAGAACACUGCGGGUUCGAGUCCCGUACGGAACG [C5G A36G G44C] | 0.672 |
| GUUCGGUUGGCGUAAUGGUAACGCGUCUCCCUCCUAUGGAGAAGAUUGCGGGUUCGAGUCCCGUACGGAACG [C5G A37U C46U] | 0.536 |
| GUUCGGUUGGCGUAAUGGUAACGCGUCUCCCUCCUAAGGAGAAGUCUGCGGGUUCGAGUCCCGUACGGAACG [C5G A45U] | 1.01 |
| GUUCGGUUGGCGUAAUGGUAACGCGUCUCCCUCCUAAGGAGAAGGCUGCGGGUUCGAGUCCCGUACGGAACG [C5G A45G] | 0.984 |
| GUUCGGUUGGCGUAAUGGUUACGCGUCUCCCUCCUAAGGAGAAGACUGCGCGUUCGAGUCGCGUUCGGACCG [C5G A20U G51C C61G A65U A70C] | 0.565 |
| GUUCGGUUGGCGUAAUGGUAGCGCGUGUCCCUCGUAAGGAGACGAGUGCGGGUUCGAGUCCCGUACGGAUCG [C5G A21G C27G C34G A43C C46G A70U] | 0.569 |
| GUUCGGUUGGCGUAAUGGUAACGCGUCUCCCUCCUAGGGAGAAGACUGCGGGUUCGAGUCCCGUACGGAACG [C5G A37G] | 0.805 |
| GUUCGGUUGGCGUAAUGGUAGCGCGUCUCCCCCCUAAGGAGAAGACUGCGGGUUCGAGUCCCGUACGGCACG [C5G A21G U32C A69C] | ≤ 0.5 |
| GUUCGGUUGGCGUAAUGGUGACGCGUCUCCCUCCUAAGGAGAAGACUGCGGGUUCGACUCCCGUACGGAACG [C5G A20G G58C] | 0.648 |
| GUUCGGUUGGCGUAAUGGUAACGCGUCUCCCUCCUAAGGAGUAGACUGCGGGUUCGAGUCCCGUACGGACCG [C5G A42U A70C] | 0.681 |
| GUUCGGUUGGCGUAAUGGUAACGCGUCUCCCUCCUAAGGAGAGGACUGCGGGUUCGAGUCCCGUACUGAACG [C5G A43G G67U] | 0.543 |
| GUUCGGUUGGCGUAAUGGUAUCGCGUCUCCCUCCUAAGGAGAGGACUGCGGGUUCGAGUCCAGUACGGAACG [C5G A21U A43G C62A] | ≤ 0.5 |
| GUUCGGUUGGCGUAAUGGUAGCGCGUCUCCCCCCUAAGGAGAAGACUGCGGGUUCGAGUCCCGUUCGAAACG [C5G A21G U32C A65U G68A] | 0.507 |
| GUUCGGUUGGCGUAAUGGUAGCGCGUCUCCCUCCUAAGGAGAAGACUGAGGGUCCGAGUCCCGUGCGGAACG [C5G A21G C49A U54C A65G] | ≤ 0.5 |

| Variant | yeast fitness |
| --- | --- |
| GUUCGGUUGGCGUAAUGGUGACGCGUCUCCCUCCUAAGGAGAAGAUUGCGGGUUCGAGUCCCGUACGGAACG [C5G A20G C46U] | 0.638 |
| GUUCGGUUGGCGUAAUGGUCACGCGUCCACCUCCUUAGGUGAAGACUGGGGGUUCGAGUCCCCUACGGAUCG [C5G A20C U28C C29A A36U A40U C49G G63C A70U] | 0.579 |
| GUUCGGUUGGCGUAAUGGUAACGCGUCUCCCUCCUAAGGAGCAGACUGCGGGUGCGAGUCCCGUACGGAACG [C5G A42C U54G] | ≤ 0.5 |
| GUUCGGUUGGCGUAAUGGUAACGCGUCUCCCUCCUAAGGAGAGGACUGCGGGUUCGAGUCCCGUACGGCACG [C5G A43G A69C] | 0.615 |
| GUUCGGUUGGCGUAAUGGUAACGCGUCUCCCUCCUUAGGAGAAGACUGCGGGUUCGAGUCUCGUACGGAACG [C5G A36U C61U] | ≤ 0.5 |
| GUUCGGUUGGCGUAAUGGUGACGCGUCUCCCUCCUGAGGAGAAGACUGCGGGUUCGAGUCCCGUAAGGAACG [C5G A20G A36G C66A] | ≤ 0.5 |
| GUUCGGUUGGCGUAAUGGUAACGCGUCUCCCUCCUAAGGAGAAGCCUGCGGGUUCGAGUCCCGGACGGAACG [C5G A45C U64G] | ≤ 0.5 |
| GUUCGGUUGGCGUAAUGGUUACGCGUCUCCCUCCUAGGGAGAAGACUGCGGGUUCGAGUCCCGAACGGAACG [C5G A20U A37G U64A] | 0.577 |
| GUUCGGUUGGCGUAAUGGUGACGCGUCUCCCUCCUCAGGAGGAGACUGCGGGUUCGAGUCCCGUACGGAACG [C5G A20G A36C A42G] | ≤ 0.5 |
| GUUCGGUUGGCGUAAUGGUAACGCGUCUCCCUCCUAAGGAGGAGACUGCGGGUUCGAGUCCCGCACGGAACG [C5G A42G U64C] | 0.72 |
| GUUCGGUUGGCGUAAUGGUAACGCGUCUCCCUCCUAAGGAGGAGACUGCGGGUUCGAGUCCCGGACGGAACG [C5G A42G U64G] | 0.637 |
| GUUCGGUUGGCGUAAUGGUAUCACGUCUACCUCCUAUGGAGAAGACUGCGGGUUCGGGUCUCGUACGGAACG [C5G A21U G23A C29A A37U A57G C61U] | 0.541 |
| GUUCGGUUGGCGUAAUGGUCACGUGUCUCCCUCCUAAGGAGAAGACUGCGGGUUUGAGUCCCGUACGGAACG [C5G A20C C24U C55U] | ≤ 0.5 |
| GUUCGGUUGGCGUAAUGGUACCGCGUCUCCCUCCUAAGGAGAUGACUGCGGGUUCGAGUCCCGUACGGAGCG [C5G A21C A43U A70G] | ≤ 0.5 |
| GUUCGGUUGGCGUAAUGGUUACGCGUCUCCCUCCUAAGGAGAAGACUGCGGGUUCGAGUCCGGUACGGAACG [C5G A20U C62G] | ≤ 0.5 |
| GUUCGGUUGGCGUAAUGGUAGCGCGUCUCCCUCCUAAGGAGAAAACUGCGGGUUCGACUCCCGUACGGAACG [C5G A21G G44A G58C] | 0.616 |
| GUUCGGUUGGCGUAAUGGUAACGCGUCUCCCUCCUAAGGAGCAGACUGCGGGUUCGCGUCCCGUACGUAACG [C5G A42C A57C G68U] | ≤ 0.5 |
| GUUCGGUUGGCGUAAUGGUAGCGCGUCUCCCUCCUAAGGAGAAGUCUGCGGGUUCGAGUCCCGUACGGUACG [C5G A21G A45U A69U] | 0.634 |
| GUUCGGUUGGCGUAAUGGUCACGUGUCUCCCUCCUAAGGAGAAGACUGCGGGUUCGAGUCCCGUACGGAACG [C5G A20C C24U] | ≤ 0.5 |
